Source: ChEMBL document CHEMBL3808328, “Caged xanthones: Potent inhibitors of global predominant MRSA USA300” (Bioorg Med Chem Lett, 2016)
In brackets after ≈: the same amount, converted by molar mass. Activity calls are given as the source filed them. The rule behind the calls is not given here.

Tests used:
Staphylococcus aureus [1] = test: Antibacterial activity against methicillin-resistant Staphylococcus aureus USA300 SF8300 assessed as zone of inhibition at 30 ug after 18 hrs by disk diffusion method; format: functional; conditions: USA300 SF8300, 18 h, read-out: DIZ
Summary of the method: (§1)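 Disk diffusion on 6 mm paper disks, with methicillin-susceptible S. aureus ATCC 25923 as the control strain alongside MRSA USA300 SF8300. The read-out is the diameter of the complete inhibition zone, averaged over at least three independent experiments and reported with standard errors. A 6 mm zone means no growth inhibition.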

Staphylococcus aureus [2] = test: Antibacterial activity against methicillin-susceptible Staphylococcus aureus ATCC 25923 assessed as zone of inhibition at 30 ug after 18 hrs by disk diffusion method; format: functional; conditions: ATCC 25923, 18 h, read-out: DIZ
Summary of the method: (§2)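 Disks 6 mm in diameter; a 6 mm zone means no growth inhibition. The diameters of complete-inhibition zones are averaged over at least three independent experiments and reported with standard errors.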

Staphylococcus aureus [3] = test: Antibacterial activity against methicillin-resistant Staphylococcus aureus USA300 SF8300 assessed as zone of inhibition at 1 ug after 18 hrs by disk diffusion method; format: functional; conditions: USA300 SF8300, 18 h, read-out: DIZ; summary of the method: as §1
Staphylococcus aureus [4] = test: Antibacterial activity against methicillin-susceptible Staphylococcus aureus ATCC 29213 assessed as growth inhibition after 18 to 20 hrs by microdilution assay; format: functional
Summary of the method: (§3)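 Broth microdilution gives both MIC and MBC. Each compound is serially 2-fold diluted starting from its stock concentration.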

Staphylococcus aureus [5] = test: Antibacterial activity against methicillin-resistant Staphylococcus aureus USA300 SF8300 assessed as growth inhibition after 18 to 20 hrs by microdilution assay; format: functional
Summary of the method: (§4)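 Broth microdilution to find MIC and MBC against MRSA USA300 SF8300. Each compound was serially 2-fold diluted starting from its stock concentration.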

Staphylococcus aureus [6] = test: Bactericidal activity against methicillin-resistant Staphylococcus aureus USA300 SF8300 after 18 to 20 hrs; format: functional; summary of the method: as §4
Staphylococcus aureus [7] = test: Antibacterial activity against methicillin-susceptible Staphylococcus aureus ATCC 25923 assessed as zone of inhibition at 1 ug after 18 hrs by disk diffusion method; format: functional; conditions: ATCC 25923, 18 h, read-out: DIZ; summary of the method: as §1
Staphylococcus aureus [8] = test: Bactericidal activity against methicillin-susceptible Staphylococcus aureus ATCC 29213 after 18 to 20 hrs; format: functional; summary of the method: as §3
A549 [9] = test: Cytotoxicity against human A549 cells assessed as reduction in cell viability after 24 to 48 hrs by Presto Blue assay; format: cell-based
Staphylococcus aureus [10] = test: Antibacterial activity against methicillin-susceptible Staphylococcus aureus RF122 infected in A549 cells assessed as inhibition of bacterial invasion at 1.5 uM after 1 hr; format: functional, organism-based
Summary of the method: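 Invasion assay in human epithelial A549 cells infected with S. aureus while the test compound was present. Concentrations were held below those that damage A549 cells. Both non-invading and invading bacteria were then cultured to rule out effects on bacterial growth.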

HEK293 [11] = test: Cytotoxicity against human HEK293 cells assessed as cells detachment at 12.5 uM after 2 hrs by microscopic analysis; format: cell-based; conditions: hek293, 2 h
HEK293 [12] = test: Cytotoxicity against human HEK293 cells assessed as reduction in cell viability after 24 to 48 hrs by […] assay
A549 [13] = test: Cytotoxicity against human A549 cells assessed as cells detachment at 50 uM after 10 mins by microscopic analysis; format: cell-based; conditions: a549, 10 min
A549 [14] = test: Cytotoxicity against human A549 cells assessed as cells detachment at 12.5 uM after 2 hrs by microscopic analysis; format: cell-based; conditions: a549, 2 h
HEK293 [15] = test: Cytotoxicity against human HEK293 cells assessed as cells detachment at 50 uM after 10 mins by microscopic analysis; format: cell-based; conditions: hek293, 10 min
A549 [16] = test: Cytotoxicity against human A549 cells assessed as change in cell morphology at 12.5 to 25 uM after 10 mins to 2 hrs by microscopic analysis; format: cell-based; conditions: a549, 25 µM
Staphylococcus aureus [17] = test: Effect on methicillin-susceptible Staphylococcus aureus RF122 growth at >= MIC after 2 hrs; format: organism-based
HEK293 [18] = test: Cytotoxicity against human HEK293 cells assessed as change in cell morphology at 12.5 to 25 uM after 10 mins to 2 hrs by microscopic analysis; format: cell-based; conditions: hek293, 25 µM
Staphylococcus aureus [19] = test: Antibacterial activity against methicillin-susceptible Staphylococcus aureus RF122 infected in A549 cells assessed as inhibition of bacterial invasion after 2 hrs
Staphylococcus aureus [20] = test: Antibacterial activity against methicillin-susceptible Staphylococcus aureus ATCC 25923 assessed as zone of inhibition at 10 ug after 18 hrs by disk diffusion method; format: functional; conditions: ATCC 25923, 18 h, read-out: DIZ; summary of the method: as §2
Staphylococcus aureus [21] = test: Antibacterial activity against methicillin-resistant Staphylococcus aureus USA300 SF8300 assessed as zone of inhibition at 10 ug after 18 hrs by disk diffusion method; format: functional; conditions: USA300 SF8300, 18 h, read-out: DIZ; summary of the method: as §1

Row | SMILES | zone of inhibition at 30 µg/disc (Staphylococcus aureus [1]) [mm] | zone of inhibition at 30 µg/disc (Staphylococcus aureus [2]) [mm] | MIC (Staphylococcus aureus [4]) [µM] | MIC (Staphylococcus aureus [5]) [µM] | MBC (Staphylococcus aureus [6]) [µM] | MBC (Staphylococcus aureus [8]) [µM] | IC50 (A549 [9]) [µM] | also measured
1 | CC(C)=CCc1c(O)cc(O)c2c1OC13C(=CC4(C/C=C/C(C)C)CC1C(C)(C)O[C@]3(CC=C(C)C)C4=O)C2=O | 6 | 6 |  |  |  |  |  | 
2 | Cc1onc(-c2ccccc2)c1C(=O)N[C@@H]1C(=O)N2[C@@H]1SC(C)(C)[C@@H]2C(=O)O [OXACILLIN] |  |  | 0.62 (≈ 0.249 µg/mL) | > 19.9 | > 19.9 | 1.25 (≈ 0.502 µg/mL) |  | zone of inhibition at 1 µg/disc (Staphylococcus aureus [3]): 6 mm; zone of inhibition at 1 µg/disc (Staphylococcus aureus [7]): 28.9 mm
3 | COC(=O)/C(C)=C\C[C@]12OC(C)(C)C3C[C@H](C=C4C(=O)c5c(O)c6c(c(CC=C(C)C)c5O[C@@]431)OC(C)(C)C=C6)C2=O | 6 | 6 |  |  |  |  |  | 
4 | CC(C)=CCc1c2c(c(O)c3c1O[C@@]14C(=C[C@H]5CC1C(C)(C)O[C@]4(C/C=C(/C)C(=O)N[C@@H](CC(C)C)C(=O)O)C5=O)C3=O)C=CC(C)(C)O2 | 18.3 | 16.5 | 25 (≈ 16.8 µg/mL) | 25 (≈ 16.8 µg/mL) | 50 (≈ 33.7 µg/mL) | 25 (≈ 16.8 µg/mL) | 15.5 | 
5 | CC(C)=CCc1c2c(c(O)c3c1O[C@@]14C(=C[C@H]5CC1C(C)(C)O[C@]4(C/C=C(/C)C(=O)O)C5=O)C3=O)C=CC(C)(C)O2 | 19.5 | 19.2 | 12.5 (≈ 7.01 µg/mL) | 12.5 (≈ 7.01 µg/mL) | 25 (≈ 14 µg/mL) | 12.5 (≈ 7.01 µg/mL) | 3.5 | inhibition (Staphylococcus aureus [10]): inactive; Activity (HEK293 [11]): Toxic; IC50 (HEK293 [12]): 2.33 µM; Activity (A549 [13]): Toxic; Activity (A549 [14]): Toxic; Activity (HEK293 [15]): Toxic
6 | CC(C)=CCc1c2c(c(O)c3c1O[C@@]14C(=C[C@H]5CC1C(C)(C)O[C@]4(C/C=C(/C)C(=O)N[C@@H](CCC(N)=O)C(=O)O)C5=O)C3=O)C=CC(C)(C)O2 | 9.09 | 7.5 |  |  |  |  |  | 
7 | CC(C)=CCc1c2c(c(O)c3c1O[C@@]14C(=C[C@H]5CC1C(C)(C)O[C@]4(C/C=C(\C)CO)C5=O)C3=O)C=CC(C)(C)O2 | 8.57 | 7.75 |  |  |  |  | 2.69 | IC50 (HEK293 [12]): 0.98 µM
8 | CC(C)=CCc1c2c(c(O)c3c1O[C@@]14C(=C[C@H]5CC1C(C)(C)O[C@]4(CC=C(C)C)C5=O)C3=O)C=CC(C)(C)O2 | 6 | 6 |  |  |  |  | 1.42 | IC50 (HEK293 [12]): 0.81 µM
9 | CSCC[C@H](NC(=O)/C(C)=C\C[C@]12OC(C)(C)C3C[C@H](C=C4C(=O)c5c(O)c6c(c(CC=C(C)C)c5O[C@@]431)OC(C)(C)C=C6)C2=O)C(=O)O | 9.53 | 7.09 |  |  |  |  |  | 
10 | CC(C)=CCc1c2c(c(O)c3c1O[C@@]14C(=C[C@H]5CC1C(C)(C)O[C@]4(C/C=C(/C)C(=O)N[C@H](C(=O)O)C(C)C)C5=O)C3=O)C=CC(C)(C)O2 | 22.2 | 20 | 12.5 (≈ 8.25 µg/mL) | 25 (≈ 16.5 µg/mL) | 25 (≈ 16.5 µg/mL) | 12.5 (≈ 8.25 µg/mL) | 29.8 | Activity (A549 [16]): Non-toxic; Activity (Staphylococcus aureus [17]): Non-toxic; Activity (HEK293 [18]): Non-toxic; IC50 (HEK293 [12]): 21.8 µM; inhibition (Staphylococcus aureus [19]): Dose-dependent effect
11 | CC(C)=CCc1c2c(c(O)c3c1O[C@@]14C(=C[C@H]5CC1C(C)(C)O[C@]4(C/C=C(/C)C(=O)N[C@@H](CO)C(=O)O)C5=O)C3=O)C=CC(C)(C)O2 | 6.28 | 6.09 |  |  |  |  |  | 
12 | CC(C)=CCc1c(O)cc(O)c2c1OC13C(=CC4CC1C(C)(C)O[C@]3(CC=C(C)C)C4=O)C2=O | 7.97 | 7.86 | 200 (≈ 92.9 µg/mL) | > 400 | > 400 | 200 (≈ 92.9 µg/mL) |  | 
13 | CC(C)=CCc1c2c(c(O)c3c1O[C@@]14C(=C[C@H]5CC1C(C)(C)O[C@]4(C/C=C(/C)C(=O)N[C@@H](CCC(=O)O)C(=O)O)C5=O)C3=O)C=CC(C)(C)O2 | 6 | 6 |  |  |  |  |  | 
14 | CC[C@H](C)[C@H](NC(=O)/C(C)=C\C[C@]12OC(C)(C)C3C[C@H](C=C4C(=O)c5c(O)c6c(c(CC=C(C)C)c5O[C@@]431)OC(C)(C)C=C6)C2=O)C(=O)O | 19.4 | 15.9 | 25 (≈ 16.8 µg/mL) | 25 (≈ 16.8 µg/mL) | 50 (≈ 33.7 µg/mL) | 25 (≈ 16.8 µg/mL) | 24.5 | 
15 | CC(C)=CCc1c2c(c(O)c3c1O[C@@]14C(=C[C@H]5CC1C(C)(C)O[C@]4(C/C=C(/C)C(=O)N[C@@H](CCC(=O)OCc1ccccc1)C(=O)O)C5=O)C3=O)C=CC(C)(C)O2 |  | 6.53 |  |  |  |  |  | 
16 | CC1(C)S[C@@H]2[C@H](NC(=O)[C@H](N)c3ccccc3)C(=O)N2[C@H]1C(=O)O [AMPICILLIN] |  |  | 1.56 (≈ 0.545 µg/mL) | > 100 | > 100 | 1.56 (≈ 0.545 µg/mL) |  | zone of inhibition at 10 µg/disc (Staphylococcus aureus [20]): 17 mm; zone of inhibition at 10 µg/disc (Staphylococcus aureus [21]): 6 mm
17 | CC(C)=CCc1c2c(c(O)c3c1O[C@@]14C(C[C@H]5CC1C(C)(C)O[C@]4(C/C=C(\C)C=O)C5=O)C3=O)C=CC(C)(C)O2 (stereo partly specified) | 6 | 6 |  |  |  |  |  | 
18 | CC(C)=CCC/C(C)=C/Cc1c(O)c(CC=C(C)C)c2c(c1O)C(=O)C1=C[C@H]3CC4C(C)(C)O[C@](CC=C(C)C)(C3=O)[C@]14O2 | 6 | 6 |  |  |  |  |  | 
19 | CC(C)=CCc1c2c(c(O)c3c1O[C@@]14C(=C[C@H]5CC1C(C)(C)O[C@]4(C/C=C(/C)C(=O)N1CCC[C@H]1C(=O)O)C5=O)C3=O)C=CC(C)(C)O2 | 15.9 | 13.1 | 50 (≈ 32.9 µg/mL) | 100 (≈ 65.8 µg/mL) | > 100 | 100 (≈ 65.8 µg/mL) | 21.1 | 
20 | CC(C)=CCC[C@]1(C)C=Cc2c(O)c3c(c(CC=C(C)C)c2O1)O[C@]12C(=C[C@@H]4C[C@H]1C(C)(C)O[C@@]2(C/C=C(/C)C(=O)O)C4=O)C3=O [GAMBOGIC ACID] | 17.3 | 16.6 | 12.5 (≈ 7.86 µg/mL) | 25 (≈ 15.7 µg/mL) | 50 (≈ 31.4 µg/mL) | 25 (≈ 15.7 µg/mL) | 3.4 | IC50 (HEK293 [12]): 1.72 µM
21 | CC(C)=CCc1c2c(c(O)c3c1O[C@@]14C(=C[C@H]5CC1C(C)(C)O[C@]4(C/C=C(/C)C(=O)N[C@@H](Cc1ccccc1)C(=O)O)C5=O)C3=O)C=CC(C)(C)O2 | 16.3 | 17.1 | 12.5 (≈ 8.85 µg/mL) | 25 (≈ 17.7 µg/mL) | 25 (≈ 17.7 µg/mL) | 12.5 (≈ 8.85 µg/mL) | 12.2 | 
22 | CC(C)=CCc1c2c(c(O)c3c1O[C@@]14C(=C[C@H]5CC1C(C)(C)O[C@]4(C/C=C(/C)C(=O)N[C@@H](CCC(=O)NC(c1ccccc1)(c1ccccc1)c1ccccc1)C(=O)O)C5=O)C3=O)C=CC(C)(C)O2 | 8.21 | 6.89 |  |  |  |  |  | 
